Values after ≈ are worked out from the molar mass of the structure shown.
What was measured:
[1] = biological target: T1, Bifunctional epoxide hydrolase 2 (Homo sapiens, UniProt P34913); test: Inhibition of recombinant human sEH expressed in baculovirus expression system using CMNPC as substrate preincubated for 5 mins followed by substrate addition measured for 10 mins by fluorescent based assay
T1 sequence (P34913 whole entry): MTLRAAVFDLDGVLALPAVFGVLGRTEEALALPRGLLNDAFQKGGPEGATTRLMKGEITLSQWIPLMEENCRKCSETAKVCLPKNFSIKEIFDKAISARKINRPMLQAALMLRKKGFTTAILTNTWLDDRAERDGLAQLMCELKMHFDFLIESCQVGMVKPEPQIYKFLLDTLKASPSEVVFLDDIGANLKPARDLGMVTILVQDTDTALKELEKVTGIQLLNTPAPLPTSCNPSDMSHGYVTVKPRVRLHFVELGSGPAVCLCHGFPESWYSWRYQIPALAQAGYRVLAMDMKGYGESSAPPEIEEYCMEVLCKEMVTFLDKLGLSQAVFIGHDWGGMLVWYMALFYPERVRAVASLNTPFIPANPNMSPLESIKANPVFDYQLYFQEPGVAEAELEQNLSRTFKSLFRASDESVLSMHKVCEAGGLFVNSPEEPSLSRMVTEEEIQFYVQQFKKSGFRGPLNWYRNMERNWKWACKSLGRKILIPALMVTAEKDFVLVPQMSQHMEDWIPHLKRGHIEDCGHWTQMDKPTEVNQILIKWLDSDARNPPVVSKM
In short: (§1)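 Kinetic fluorescent assay giving IC50 values; each value is the mean of three separate experiments.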

[2] = Aqueous solubility of the compound in 0.1 M sodium phosphate buffer at pH 7.4; format: physicochemical
In short: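 Solubility determined in 0.1 M sodium phosphate buffer, pH 7.4, with 1% DMSO present.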

[3] = biological target: T2, Bifunctional epoxide hydrolase 2 (Rattus norvegicus, UniProt P80299); test: Inhibition of rat sEH using CMNPC as substrate preincubated for 5 mins followed by substrate addition measured for 10 mins by fluorescent based assay; in short: as §1
T2 sequence (P80299 whole entry): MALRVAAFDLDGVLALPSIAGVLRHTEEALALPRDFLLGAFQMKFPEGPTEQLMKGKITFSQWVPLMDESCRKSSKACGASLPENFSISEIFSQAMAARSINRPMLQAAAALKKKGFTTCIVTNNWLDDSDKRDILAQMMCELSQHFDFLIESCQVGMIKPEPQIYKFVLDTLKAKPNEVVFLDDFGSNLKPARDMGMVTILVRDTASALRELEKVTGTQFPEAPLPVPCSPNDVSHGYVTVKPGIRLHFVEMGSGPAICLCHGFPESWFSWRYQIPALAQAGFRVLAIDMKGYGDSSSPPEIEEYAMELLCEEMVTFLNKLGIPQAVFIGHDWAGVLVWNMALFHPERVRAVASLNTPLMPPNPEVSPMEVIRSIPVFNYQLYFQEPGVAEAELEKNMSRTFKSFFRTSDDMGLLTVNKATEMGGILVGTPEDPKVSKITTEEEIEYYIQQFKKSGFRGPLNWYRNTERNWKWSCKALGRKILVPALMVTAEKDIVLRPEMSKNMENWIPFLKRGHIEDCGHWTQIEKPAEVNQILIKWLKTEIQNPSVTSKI

[4] = biological target: T3, Bifunctional epoxide hydrolase 2 (Mus musculus, UniProt P34914); test: Inhibition of recombinant mouse sEH expressed in baculovirus expression system using CMNPC as substrate preincubated for 5 mins followed by substrate addition measured for 10 mins by fluorescent based assay; in short: as §1
T3 sequence (P34914 whole entry): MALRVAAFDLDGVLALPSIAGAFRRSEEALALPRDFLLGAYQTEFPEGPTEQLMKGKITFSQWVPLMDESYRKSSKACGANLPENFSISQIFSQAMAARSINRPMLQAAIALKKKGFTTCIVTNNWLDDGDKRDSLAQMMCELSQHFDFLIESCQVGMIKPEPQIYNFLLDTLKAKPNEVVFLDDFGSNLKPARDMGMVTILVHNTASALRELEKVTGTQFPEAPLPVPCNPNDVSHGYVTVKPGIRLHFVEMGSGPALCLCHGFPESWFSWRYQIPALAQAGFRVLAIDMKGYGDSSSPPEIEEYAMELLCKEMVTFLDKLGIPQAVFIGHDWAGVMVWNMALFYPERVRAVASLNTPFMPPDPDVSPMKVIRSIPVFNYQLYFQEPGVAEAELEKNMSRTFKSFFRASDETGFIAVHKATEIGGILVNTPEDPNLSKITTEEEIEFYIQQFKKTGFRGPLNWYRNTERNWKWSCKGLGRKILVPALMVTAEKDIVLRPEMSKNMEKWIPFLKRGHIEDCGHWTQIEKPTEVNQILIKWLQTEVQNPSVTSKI

SMILES	IC50 [1] [nM]	solubility [2] [µM]	IC50 [3] [nM]	IC50 [4] [nM]
S=C(NC12CC3CC(CC(C3)C1)C2)NC12CC3CC(CC(C3)C1)C2	11.2	30 to 40 (≈ 10.3 to 13.8 µg/mL)		
S=C(NCCc1ccccc1)NCCC12CC3CC(CC(C3)C1)C2	52	60 to 80 (≈ 20.6 to 27.4 µg/mL)		
CC(NC(=S)NCCCCNC(=S)NC(C)C12CC3CC(CC(C3)C1)C2)C12CC3CC(CC(C3)C1)C2 (configuration not stated)		120 to 130 (≈ 63.7 to 69 µg/mL)		
CC12CC3CC(C)(C1)CC(NC(=S)NCCc1ccccc1)(C3)C2	216	8 to 12 (≈ 2.74 to 4.11 µg/mL)		
CC(NC(=S)Nc1ccc(C23CC4CC(CC(C4)C2)C3)cc1)C12CC3CC(CC(C3)C1)C2 (configuration not stated)	57400	10 to 15 (≈ 4.49 to 6.73 µg/mL)		
S=C(NCCC12CC3CC(CC(C3)C1)C2)Nc1ccc(C23CC4CC(CC(C4)C2)C3)cc1	5330	100 to 120 (≈ 44.9 to 53.8 µg/mL)		
S=C(NCCC12CC3CC(CC(C3)C1)C2)NC1C2CC3CC(C2)CC1C3 (configuration not stated)	259	125 to 150 (≈ 46.6 to 55.9 µg/mL)		
S=C(NCC12CC3CC(CC(C3)C1)C2)NC12CC3CC(CC(C3)C1)C2	20.8	70 to 80 (≈ 25.1 to 28.7 µg/mL)		
S=C(NCCCCCCNC(=S)NC12CC3CC(CC(C3)C1)C2)NC12CC3CC(CC(C3)C1)C2	7.7	70 to 80 (≈ 35.2 to 40.2 µg/mL)	61.6	50.6
Fc1cccc(NC(=S)NCC23CC4CC(CC(C4)C2)C3)c1	281	30 to 40 (≈ 9.55 to 12.7 µg/mL)		
S=C(NCCCCCCCNC(=S)NC12CC3CC(CC(C3)C1)C2)NC12CC3CC(CC(C3)C1)C2	7.2	70 to 80 (≈ 36.2 to 41.3 µg/mL)	35.3	47.3
CC(NC(=S)Nc1ccc(F)cc1)C12CC3CC(CC(C3)C1)C2 (configuration not stated)	1080	75 to 100 (≈ 24.9 to 33.2 µg/mL)		
CC(NC(=S)Nc1ccccc1)C12CC3CC(CC(C3)C1)C2 (configuration not stated)	2590			
CC12CC3CC(C)(C1)CC(NC(=S)Nc1ccccc1)(C3)C2	1220	40 to 60 (≈ 12.6 to 18.9 µg/mL)		
CC(NC(=S)NCCCCCCCCNC(=S)NC(C)C12CC3CC(CC(C3)C1)C2)C12CC3CC(CC(C3)C1)C2 (configuration not stated)		120 to 130 (≈ 70.4 to 76.3 µg/mL)		
CC(NC(=S)NCCc1ccccc1)C12CC3CC(CC(C3)C1)C2 (configuration not stated)	345	20 to 30 (≈ 6.85 to 10.3 µg/mL)		
CC12CC3CC(C)(C1)CC(NC(=S)Nc1ccc(C45CC6CC(CC(C6)C4)C5)cc1)(C3)C2	2480	70 to 80 (≈ 31.4 to 35.9 µg/mL)		
S=C(NCC12CC3CC(CC(C3)C1)C2)Nc1ccc(C23CC4CC(CC(C4)C2)C3)cc1	5900	65 to 75 (≈ 28.3 to 32.6 µg/mL)		
CC(NC(=S)NC1C2CC3CC(C2)CC1C3)C12CC3CC(CC(C3)C1)C2 (configuration not stated)	7780	30 to 40 (≈ 11.2 to 14.9 µg/mL)		
CC12CC3CC(C)(C1)CC(NC(=S)NCc1ccccc1)(C3)C2	58	10 to 15 (≈ 3.29 to 4.93 µg/mL)		
S=C(NC1C2CC3CC(C2)CC1C3)NC1C2CC3CC(C2)CC1C3 (configuration not stated)	131	50 to 60 (≈ 17.2 to 20.7 µg/mL)		
S=C(Nc1ccc(C23CC4CC(CC(C4)C2)C3)cc1)NC1C2CC3CC(C2)CC1C3 (configuration not stated)	5940	175 to 200 (≈ 73.6 to 84.1 µg/mL)		
CC(NC(=S)NC12CC3CC(CC(C3)C1)C2)C12CC3CC(CC(C3)C1)C2 (configuration not stated)	60.3			
Fc1cccc(NC(=S)NCCC23CC4CC(CC(C4)C2)C3)c1	160	80 to 90 (≈ 26.6 to 29.9 µg/mL)		
CC12CC3CC(C)(C1)CC(NC(=S)Nc1cccc(F)c1)(C3)C2	58	50 to 60 (≈ 16.6 to 19.9 µg/mL)		
S=C(NCCCCCCCCNC(=S)NC12CC3CC(CC(C3)C1)C2)NC12CC3CC(CC(C3)C1)C2	9.8	40 to 50 (≈ 21.2 to 26.5 µg/mL)	374	1170
Fc1ccc(NC(=S)NCCC23CC4CC(CC(C4)C2)C3)cc1	148	125 to 150 (≈ 41.6 to 49.9 µg/mL)		
CCC(CC12CC3CC(CC(C3)C1)C2)NC(=S)Nc1ccccc1 (configuration not stated)	50200			

— ChEMBL document CHEMBL4118216, “Adamantyl thioureas as soluble epoxide hydrolase inhibitors” (Bioorg Med Chem Lett, 2018)
